Assay results as given in ChEMBL document CHEMBL4177526, “Discovery and structure activity relationship of the first potent cryptosporidium FIKK kinase inhibitor” (Bioorg Med Chem, 2017).

Assays:
[1] = molecular target: Serine/threonine-protein kinase pim-1 (Homo sapiens) (UniProt P11309); test: Inhibition of human PIM1 (2 to 313 residues) assessed as residual activity at 500 nM in presence of 33P-ATP by filter binding assay relative to control
[2] = molecular target: Serine/threonine-protein kinase WNK1 (Homo sapiens) (UniProt Q9H4A3); test: Inhibition of human WNK1 (1 to 661 residues) assessed as residual activity at 500 nM in presence of 33P-ATP by filter binding assay relative to control
[3] = molecular target: Mitogen-activated protein kinase 8 (Homo sapiens) (UniProt P45983); test: Inhibition of human JNK1 (1 to 384 residues) assessed as residual activity at 500 nM in presence of 33P-ATP by filter binding assay relative to control
[4] = molecular target: Ephrin type-B receptor 2 (Homo sapiens) (UniProt P29323); test: Inhibition of human EPHB2 (560 to 987 residues) assessed as residual activity at 500 nM in presence of 33P-ATP by filter binding assay relative to control
[5] = molecular target: Serine/threonine-protein kinase Nek2 (Homo sapiens) (UniProt P51955); test: Inhibition of human NEK2A (1 to 445 residues) assessed as residual activity at 500 nM in presence of 33P-ATP by filter binding assay relative to control
[6] = molecular target: Ephrin type-B receptor 3 (Homo sapiens) (UniProt P54753); test: Inhibition of human EPHB3 (565 to 984 residues) assessed as residual activity at 500 nM in presence of 33P-ATP by filter binding assay relative to control
[7] = molecular target: Homeodomain-interacting protein kinase 2 (Homo sapiens) (UniProt Q9H2X6); test: Inhibition of human HIPK2 (165 to 564 residues) assessed as residual activity at 500 nM in presence of 33P-ATP by filter binding assay relative to control
[8] = molecular target: Death-associated protein kinase 1 (Homo sapiens) (UniProt P53355); test: Inhibition of human DAPK1 (1 to 363 residues) assessed as residual activity at 500 nM in presence of 33P-ATP by filter binding assay relative to control
[9] = molecular target: Casein kinase II subunit alpha (Homo sapiens) (UniProt P68400); test: Inhibition of human CK2alpha (2 to 391 residues) assessed as residual activity at 500 nM in presence of 33P-ATP by filter binding assay relative to control
[10] = molecular target: Interleukin-1 receptor-associated kinase 1 (Homo sapiens) (UniProt P51617); test: Inhibition of human IRAK1 (1 to 712 residues) assessed as residual activity at 500 nM in presence of 33P-ATP by filter binding assay relative to control
[11] = molecular target: Serine/threonine-protein kinase MARK1 (Homo sapiens) (UniProt Q9P0L2); test: Inhibition of human MARK1 (2 to 795 residues) assessed as residual activity at 500 nM in presence of 33P-ATP by filter binding assay relative to control
[12] = molecular target: Mitogen-activated protein kinase kinase kinase kinase 5 (Homo sapiens) (UniProt Q9Y4K4); test: Inhibition of MAP4K5 (unknown origin) assessed as residual activity at 500 nM relative to control
[13] = molecular target: MAP kinase-interacting serine/threonine-protein kinase 2 (Homo sapiens) (UniProt Q9HBH9); test: Inhibition of human MNK2alpha (2 to 465 residues) assessed as residual activity at 500 nM in presence of 33P-ATP by filter binding assay relative to control
[14] = molecular target: Tau-tubulin kinase 2 (Homo sapiens) (UniProt Q6IQ55); test: Inhibition of human TTBK2 (1 to 450 residues) assessed as residual activity at 500 nM in presence of 33P-ATP by filter binding assay relative to control
[15] = molecular target: AMPK alpha1/beta2/gamma1 (Homo sapiens) (UniProt O43741+P54619+Q13131); test: Inhibition of human AMPKalpha1 (11 to 559 residues)/beta2 (1 to 272 residues)/gamma1 (1 to 331 residues) assessed as residual activity at 500 nM in presence of 33P-ATP by filter binding assay relative to control; format: protein-complex assay
[16] = molecular target: Tyrosine-protein kinase Yes (Homo sapiens) (UniProt P07947); test: Inhibition of human YES1 (1 to 543 residues) assessed as residual activity at 500 nM in presence of 33P-ATP by filter binding assay relative to control
[17] = molecular target: Serine/threonine-protein kinase Nek6 (Homo sapiens) (UniProt Q9HC98); test: Inhibition of human NEK6 (8 to 313 residues) assessed as residual activity at 500 nM in presence of 33P-ATP by filter binding assay relative to control
[18] = molecular target: Aurora kinase A (Homo sapiens) (UniProt O14965); test: Inhibition of human Aurora-A (2 to 403 residues) assessed as residual activity at 500 nM in presence of 33P-ATP by filter binding assay relative to control
[19] = molecular target: Serine/threonine-protein kinase 16 (Homo sapiens) (UniProt O75716); test: Inhibition of human MPSK1 (1 to 305 residues) assessed as residual activity at 500 nM in presence of 33P-ATP by filter binding assay relative to control
[20] = molecular target: Tyrosine-protein kinase BTK (Homo sapiens) (UniProt Q06187); test: Inhibition of human BTK (2 to 659 residues) assessed as residual activity at 500 nM in presence of 33P-ATP by filter binding assay relative to control
[21] = molecular target: Dual specificity tyrosine-phosphorylation-regulated kinase 3 (Homo sapiens) (UniProt O43781); test: Inhibition of human DYRK3 (1 to 588 residues) assessed as residual activity at 500 nM in presence of 33P-ATP by filter binding assay relative to control
[22] = test system: Cryptosporidium parvum; test: Antiparasitic activity against Cryptosporidium parvum Iowa oocysts infected in human HCT8 cells pretreated prior to infection measured after 48 hrs by fluorescein labeled Vicia villosa lectin/Hoechst 33258 staining based epifluorescence microscopic analysis; format: functional, organism-based; details: Cryptosporidium parvum, Iowa, HCT-8; read-out: EC50
In short: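 HCT-8 cells grown in RPMI-1640 with 10% heat-inactivated FBS and penicillin. Three-fold compound dilutions in culture medium were added to confluent cells before about 5500 excysted C. parvum Iowa oocysts per well. After 48 h, cells were fixed with 4% paraformaldehyde and permeabilized. Vacuoles were stained with fluorescein-Vicia villosa lectin (1.33 µg/mL, 1 h, 37 °C) and nuclei with Hoechst 33258, then imaged by epifluorescence microscopy.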

[23] = molecular target: Dual specificity testis-specific protein kinase 1 (Homo sapiens) (UniProt Q15569); test: Inhibition of human TESK1 (1 to 345 residues) assessed as residual activity at 500 nM in presence of 33P-ATP by filter binding assay relative to control
[24] = molecular target: Interleukin-1 receptor-associated kinase 4 (Homo sapiens) (UniProt Q9NWZ3); test: Inhibition of human IRAK4 (14 to 460 residues) assessed as residual activity at 500 nM in presence of 33P-ATP by filter binding assay relative to control

- Activity [1]: 97%
- Activity [2]: 107%
- Activity [3]: 134%
- Activity [4]: 95%
- Activity [5]: 102%
- Activity [6]: 89%
- Activity [7]: 131%
- Activity [9]: 119%
- Activity [10]: 109%
- Activity [11]: 91%
- Activity [12]: 148%
- Activity [13]: 98%
- Activity [14]: 125%
- Activity [15]: 120%
- Activity [16]: 53%
- Activity [17]: 108%
- Activity [18]: 120%
- Activity [19]: 99%
- Activity [20]: 105%
- Activity [21]: 109%
- EC50 [22]: 2600 nM
- Activity [23]: 87%
- Activity [24]: 110%
SMILES: Cc1cccc(-c2nc(N)sc2-c2ccc3ncccc3n2)c1
- Activity [8]: 96%
